This note sets out measurements from ChEMBL document CHEMBL1145956, “Indanylidenes. 2. Design and synthesis of (E)-2-(4-chloro-6-fluoro-1-indanylidene)-N-methylacetamide, a potent antiinflammatory and analgesic agent without centrally acting muscle relaxant activity” (2003).

The term ED50 denotes the midpoint of the dose-response relation. One may read the inhibition in vivo as the drop in the measured response relative to a control, in per cent. Low values mean a weak effect, high ones a strong effect. By Inhibition is commonly meant the share of the control response that was lost under treatment.

Test [1] deals with Mus musculus. Put plainly: Effective dose required for muscle relaxant profile evaluated by straub tail assay when administered perorally in mouse. In kind it is functional. The note with it: po. In a few lines: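 Morphine-induced Straub tail model of muscle relaxant activity, mouse, with oral dosing. Oral testing followed only where ip inhibition at 100 mg/kg exceeded 50%. At least three doses, N=6 animals per dose group. ED50 in mg/kg.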

Test [2] has as its system Rattus norvegicus. As to the kind of experiment: Percent inhibition of analgesia activity when administered perorally at 20 mg/kg in rat. In kind it is functional. A digest of the protocol:
(§1)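 Rat trypsin hyperalgesia model for mild analgesia. Compounds given orally, either as % inhibition at 20 mg/kg or as ED50 in mg/kg. Each compound tested two or three times.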

Test [3] is described as follows: Ratio of rotarod to that of staub tail. In kind it is functional. In a few lines:
(§2)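 Oral rotorod ED50 divided by oral Straub tail ED50, both in mouse, as an index of sedative potential. Each ED50 from at least three doses, N=6 animals per dose.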
Background: Falling from the rotarod earlier than controls is read as motor impairment.

The subject of test [4] is Mus musculus. As to the kind of experiment: Percent inhibition of muscle relaxant profile evaluated by straub tail assay when administered intraperitoneally at 100 mg/kg in mouse. The note with it: route intraperitoneal; for % effect at 100 mg/kg: Mus musculus. In kind it is functional. In a few lines:
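Morphine-induced Straub tail model of muscle relaxant activity, mouse. Compound given intraperitoneally at 100 mg/kg and read out as % inhibition.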

Test [5] concerns Mus musculus. Put plainly: Effective dose required for muscle relaxant profile in mouse by rotarod assay, when compound administered perorally. Conditions: po. In kind it is functional. A digest of the protocol: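 Rotorod model of sedation, mouse, with oral dosing. Used for compounds that passed the Straub tail ip screen. At least three doses, N=6 animals per dose group. ED50 in mg/kg.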

The test system of test [6] is Rattus norvegicus. As to the kind of experiment: Antiinflammatory activity against 3h carrageenan pleurisy (cells) in rat peroral administration. In kind it is functional. The note with it: po. A digest of the protocol: (§3)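 Rat 3 h carrageenan pleurisy model, read out as pleural cell count and as edema. Compounds given orally, either as % inhibition at 20 mg/kg or as ED50 in mg/kg. Each compound tested two or three times.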

Test [7] deals with Rattus norvegicus. As to the kind of experiment: Antiinflammatory activity against 3h carrageenan pleurisy (edma) in rat peroral administration. Conditions: po. In kind it is functional. In a few lines:
as §3

The nature of test [8]: Ratio of rotarod to that of staub tail; ND is activity not determined. In kind it is functional. A digest of the protocol:
as §2

Test [9] has as its system Rattus norvegicus. Put plainly: Inhibition of trypsin hyperalgesia when administered perorally in rat. In kind it is functional. A digest of the protocol:
as §1

For test [10], the system named is Rattus norvegicus. As to the kind of experiment: Antiinflammatory activity against 3h carrageenan pleurisy (edma) in rat mg/kg peroral administration. In kind it is functional. Conditions: po. A digest of the protocol: as §3
The subject of test [11] is Rattus norvegicus. Put plainly: Antiinflammatory activity against 3h carrageenan pleurisy (edma) in rat at 20 mg/kg peroral administration. In kind it is functional. Conditions: route oral. A digest of the protocol: as §3
Test [12] deals with Rattus norvegicus. Put plainly: Antiinflammatory activity against 3h carrageenan pleurisy (cells) in rat at 20 mg/kg peroral administration. In kind it is functional. Conditions: route oral. A digest of the protocol:
as §3

For test [13], the species on record is Rattus norvegicus. Put plainly: Antiinflammatory activity against trypsin hyperalgesia in rat at peroral dose of compound. The note with it: po.
Test [14] is described as follows: Ratio of rotarod to that of straub tail. In kind it is functional. In a few lines:
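Ratio of oral rotorod ED50 (sedation) to oral ED50 in the morphine-induced Straub tail test. Only compounds giving >50% inhibition in the Straub tail test at 100 mg/kg ip went on to oral testing in both assays. Each assay generally used at least three doses with N=6 animals per dose group; variability approximately 15%.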

Setting [15] is: Rattus norvegicus, po, read-out: ED50.

Take `NC(=O)/C=C1\CCc2cc(Cl)c(F)cc21`: the figures for the ED50 in test [1] and in [5] were 50 mg/kg and 56 mg/kg, respectively. This compound also showed an inhibition in vivo at 20 mg/kg in [2] (Rattus norvegicus, po) of 19%. The Ratio in [3] is 1.1. In addition, the % effect at 100 mg/kg in [4] (ip) turned out to be 100%.
In the case of `O=C(/C=C1\CCc2c(F)cc(Cl)cc21)NC1CC1`, 20 mg/kg produced 31% inhibition in vivo in [2] (Rattus norvegicus, po).
On to `NC(=O)/C=C1\CCc2c(Br)cc(F)cc21`, for which the ED50 in test [6] and in test [7] was over 20 mg/kg each time.
For `NC(=O)/C=C1\CCc2c(Cl)cc(F)cc21` (stereo in doubt) [listing 1 of 2 here], in test [8], the Ratio was found to be 1.3.
In the case of `O=C(/C=C1\CCc2c(Cl)cc(F)cc21)NC1CC1`, the ED50 in [1] amounted to 44 mg/kg; in test [5], 44 mg/kg; in [9] (setting [15]), 0.9 mg/kg. In test [2] (Rattus norvegicus, po), this compound displayed an inhibition in vivo at 20 mg/kg of 75%. In test [3], the Ratio came to 1. For the same compound, in test [4] (ip), the % effect at 100 mg/kg was 100%.
On to `Cc1cc(Cl)c2c(c1)/C(=C/C(N)=O)CC2`, for which the ED50 in test [10] and in test [6] was over 25 mg/kg throughout.
Regarding `NC(=O)/C=C1\CCc2c(Cl)cc(Cl)cc21`, the ED50 in [6] amounted to 25 mg/kg; in test [7], 20 mg/kg; in test [9] (setting [15]), 4.1 mg/kg. This compound also showed a % effect in test [4] of 0%.
On to `CNC(=O)/C=C1\CCc2cc(Cl)cc(Cl)c21`, for which the inhibition in vivo at 20 mg/kg in [2] (Rattus norvegicus, po) was determined as 22%; in test [11], 34%; in test [12] it was 0%. The compound also displayed a % effect at 100 mg/kg in test [4] (ip) of 50%.
`CNC(=O)/C=C1\CCc2c(Cl)cc(Cl)cc21` had an ED50 in [1] of over 100 mg/kg. Moreover, the inhibition in vivo at 20 mg/kg in test [2] (Rattus norvegicus, po) came out at 12%; in test [12] it was 9%. Further, the % effect at 100 mg/kg in test [4] (ip) was determined as 83%.
On to `CC(C)Cc1ccc(C(C)C(=O)O)cc1` (centres undefined) [IBUPROFEN], for which the ED50 turned out to be 8 mg/kg in test [11] and 34 mg/kg in test [12].
Consider `COc1ccc2cc([C@H](C)C(=O)O)ccc2c1` [NAPROXEN], for which, in test [13], the 50% effect level (ED50) was put at a dose of 14 mg/kg.
On to `NC(=O)/C=C1\CCc2c(F)cc(Cl)cc21`, for which the inhibition in vivo at 20 mg/kg came out at 36% in test [11] and 34% in test [12]. This compound also gave a % effect at 100 mg/kg in [4] (ip) of 33%. In [9] (setting [15]), the ED50 was over 10 mg/kg.
Turning to `Cc1cc(F)cc2c1CC/C2=C\C(=O)NC1CC1`, the values for the inhibition in vivo at 20 mg/kg in test [2] (route oral), in test [11] and in test [12] were 97%, 7% and 5%, respectively.
For the compound `NC(=O)/C=C1\CCc2c(F)cc(F)cc21`, the ED50 was 19 mg/kg in test [6], 68.7 mg/kg in [1], 15 mg/kg in [11] and 4 mg/kg in [9] (setting [15]). This compound had an inhibition in vivo at 20 mg/kg in [2] (route oral) of 100%. Besides, at 100 mg/kg the inhibition in vivo in [4] (ip) was 100%. The Ratio in test [14] amounted to 2.
As for `Cc1cc(F)cc2c1CC/C2=C\C(N)=O`, the inhibition in vivo at 20 mg/kg amounted to 92% in test [2] (Rattus norvegicus, po); 24% in test [11]; 11% in test [12]. This compound came in with a % effect in test [4] of 0%. Moreover, the ED50 in test [9] (setting [15]) came to 10 mg/kg.
As to `CNC(=O)/C=C1\CCc2cc(Cl)c(F)cc21`, the inhibition in vivo at 20 mg/kg in [2] (Rattus norvegicus, po) amounted to 22%. Also, the % effect at 100 mg/kg in [4] (ip) turned out to be 17%.
With `O=C(/C=C1\CCc2cc(Cl)c(F)cc21)NC1CC1`, the inhibition in vivo at 20 mg/kg in [2] (Rattus norvegicus, po) came out at 27%.
For `NC(=O)/C=C1\CCc2c(Cl)cc(F)cc21` (stereo in doubt; 3), the 50% effective dose (ED50) came out at 11 mg/kg in [6], 11 mg/kg in test [7] and 4 mg/kg in test [9]. In test [2] (route oral, 20 mg/kg), this compound yielded an Inhibition of 79%. The same compound registered a % effect in test [4] of 0%.
`CNC(=O)/C=C1\CCc2c(Cl)cc(F)cc21`: the ED50 in test [6] came to 8 mg/kg; in test [7], 5 mg/kg; in [9] (setting [15]) it was 1.4 mg/kg. The same compound registered an inhibition in vivo at 20 mg/kg in test [2] (route oral) of 100%. In addition, the % effect at 100 mg/kg in test [4] (ip) worked out at 50%.
Regarding `CNC(=O)/C=C1\CCc2c(C)cc(F)cc21`, the inhibition in vivo at 20 mg/kg was 77% in test [2] (Rattus norvegicus, po); 40% in test [11]; 15% in [12]. The compound further showed a % effect at 100 mg/kg in [4] (ip) of 67%.
In the case of `NC(=O)/C=C1\CCc2cc(Cl)cc(Cl)c21`, the ED50 was under 100 mg/kg in test [1]; 34 mg/kg in test [11]; 5 mg/kg in test [12]; 55 mg/kg in [5]; over 10 mg/kg in test [9] (setting [15]). In addition, the inhibition in vivo at 20 mg/kg in [2] (Rattus norvegicus, po) amounted to 79%. Moreover, the % effect at 100 mg/kg in test [4] (ip) came out at 100%.
For `NC(=O)/C=C1\CCc2c(Cl)cc(F)cc21` (stereo in doubt) [listing 2 of 2 here], the values for the ED50 in [1], in [5] and in test [9] (setting [15]) were 73 mg/kg, 96 mg/kg and 7 mg/kg, respectively. The same compound displayed an inhibition in vivo at 20 mg/kg in test [2] (Rattus norvegicus, po) of 70%.
